The source of these data is ChEMBL document CHEMBL1151249, “Cytotoxic and antimicrobial constituents of the bark of Diospyros maritima collected in two geographical locations in Indonesia” (J Nat Prod, 2004).

≈ marks a conversion by molar mass, not a printed value. Calls of active or inactive are those of the source. The calls are words filed in the database; no cut-off is given here.

The subject of data set [1] is KB. The data set can be described thus: Cytotoxicity against human KB cells. In kind it is functional, cell-based. The note with it: read-out: ED50 (the source's name).
In data set [2] the test system is Lu1. The data set can be described thus: Cytotoxicity against human Lu1 cells. In kind it is functional. The note with it: read-out: ED50 (the source's name).
The test system of data set [3] is LNCaP. The data set can be described thus: Cytotoxicity against human LNCAP cells. It is filed as functional. The note with it: read-out: ED50 (the source's name).
Data set [4] can be described thus: Cytotoxicity against human HUVEC. In kind it is cell-based. The following applies: HUVEC cells, read-out: ED50 (the source's name).
For data set [5], the system named is Micrococcus luteus. Nature of the data set: Antimicrobial activity against Micrococcus luteus after 18 hrs by zone-of-inhibition assay. In kind it is functional, organism-based.
Data set [6] relates to Micrococcus luteus. Nature of the data set: Antimicrobial activity against Micrococcus luteus assessed as 99.9 % growth inhibition after 18 hrs by zone-of-inhibition assay. It is filed as functional.
In data set [7] the test system is Staphylococcus aureus. Nature of the data set: Antimicrobial activity against Staphylococcus aureus after 18 hrs by zone-of-inhibition assay. In kind it is functional, organism-based.
Data set [8] deals with Staphylococcus aureus. The data set can be described thus: Antimicrobial activity against Staphylococcus aureus assessed as 99.9 % growth inhibition after 18 hrs by zone-of-inhibition assay. In kind it is functional.
The subject of data set [9] is Mycolicibacterium smegmatis. Nature of the data set: Antimicrobial activity against Mycobacterium smegmatis after 18 hrs by zone-of-inhibition assay. It is filed as functional, organism-based.
Data set [10] deals with Mycolicibacterium smegmatis. Nature of the data set: Antimicrobial activity against Mycobacterium smegmatis assessed as 99.9 % growth inhibition after 18 hrs by zone-of-inhibition assay. In kind it is functional.
In data set [11] the test system is Mycobacterium avium. Nature of the data set: Antimicrobial activity against Mycobacterium avium after 18 hrs by zone-of-inhibition assay. It is filed as functional, organism-based.
The subject of data set [12] is Mycobacterium avium. Nature of the data set: Antimicrobial activity against Mycobacterium avium assessed as 99.9 % growth inhibition after 18 hrs by zone-of-inhibition assay. In kind it is functional.
The test system of data set [13] is Candida albicans. The data set can be described thus: Antifungal activity against Candida albicans after 18 hrs by zone-of-inhibition assay. In kind it is functional, organism-based. The note with it: Candida albicans, 18 h.
The subject of data set [14] is Cryptococcus neoformans. Nature of the data set: Antifungal activity against Cryptococcus neoformans after 18 hrs by zone-of-inhibition assay. The note with it: Cryptococcus neoformans, 18 h. It is filed as functional, organism-based.
The test system of data set [15] is Cryptococcus neoformans. The data set can be described thus: Antifungal activity against Cryptococcus neoformans assessed as 99.9 % growth inhibition after 18 hrs by zone-of-inhibition assay. In kind it is functional.
Data set [16] relates to Saccharomyces cerevisiae. Nature of the data set: Antifungal activity against Saccharomyces cerevisiae after 18 hrs by zone-of-inhibition assay. In kind it is functional, organism-based.
The subject of data set [17] is Saccharomyces cerevisiae. The data set can be described thus: Antifungal activity against Saccharomyces cerevisiae assessed as 99.9 % growth inhibition after 18 hrs by zone-of-inhibition assay. In kind it is functional.
For data set [18], the system named is Aspergillus niger. The data set can be described thus: Antifungal activity against Aspergillus niger after 18 hrs by zone-of-inhibition assay. It is filed as functional, organism-based.
Data set [19] concerns Aspergillus niger. The data set can be described thus: Antifungal activity against Aspergillus niger assessed as 99.9 % growth inhibition after 18 hrs by zone-of-inhibition assay. It is filed as functional.
Data set [20] relates to Candida albicans. The data set can be described thus: Antimicrobial activity against Candida albicans assessed as 99.9 % growth inhibition after 18 hrs by zone-of-inhibition assay. In kind it is functional.
Data set [21] has as its system KB. Nature of the data set: Antitumor activity against human KB cell xenografted mouse by hollow fiber assay. In kind it is functional, cell-based. The gist of the method:
(§1)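 Hollow fiber assay in mice with KB, LNCaP or Lu1 cells in fibers implanted at intraperitoneal and subcutaneous sites. Mice were treated by injection at doses from 1.25 to 10 mg/kg or up to 50 mg/kg. Tumor cell growth inhibition in the fibers was assessed at each site.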

Data set [22] deals with Lu1. The data set can be described thus: Antitumor activity against human Lu1 cell xenografted mouse by hollow fiber assay. In kind it is functional, cell-based. The gist of the method: as §1
On the technique in general: Xenograft models place foreign cells or tissue in a host animal.

Data set [23] relates to LNCaP. Nature of the data set: Antitumor activity against human LNCAP cell xenografted mouse by hollow fiber assay. In kind it is functional, cell-based. The gist of the method: as §1
Data set [24] has as its system Mus musculus. The data set can be described thus: Toxicity in human KB cell xenografted mouse at 50 mg/kg. Further details: dose 50 mg/kg. In kind it is organism-based. The following applies: in vivo.
Data set [25] has as its system Mus musculus. Nature of the data set: Toxicity in human LNCaP cell xenografted mouse at 50 mg/kg. It is filed as organism-based. On the set-up: dose 50 mg/kg. The note with it: in vivo.
In data set [26] the test system is Mus musculus. The data set can be described thus: Toxicity in human LU1 cell xenografted mouse at 50 mg/kg. The following applies: in vivo. It is filed as organism-based. On the set-up: dose 50 mg/kg.
For data set [27], the system named is Mus musculus. Nature of the data set: Toxicity in human KB cell xenografted mouse assessed as body weight loss at 5 mg/kg. In kind it is organism-based. Further details: dose 5 mg/kg. The note with it: in vivo. The gist of the method: (§2)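 In vivo hollow fiber assay in mice, with KB, LNCaP or Lu1 cancer cells at intraperitoneal and subcutaneous sites. Doses ranged from 1.25 to 10 mg/kg, with six mice per dose group. Body weight and deaths were recorded alongside tumor-cell growth inhibition.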

Data set [28] concerns Mus musculus. The data set can be described thus: Toxicity in human LNCaP cell xenografted mouse assessed as body weight loss at 5 mg/kg. In kind it is organism-based. Further details: dose 5 mg/kg. The following applies: in vivo. The gist of the method:
as §2

The subject of data set [29] is Mus musculus. The data set can be described thus: Toxicity in human LU1 cell xenografted mouse assessed as body weight loss at 5 mg/kg. It is filed as organism-based. On the set-up: dose 5 mg/kg. The note with it: in vivo. The gist of the method:
as §2

In general, IC50 refers to the concentration that inhibits the measured activity by half. Low values mean greater potency, high ones weaker potency. As to `CC1=CC(=O)c2c(ccc(C3=C(C)C(=O)c4cccc(O)c4C3=O)c2O)C1=O` [CHITRANONE], the EC50 in [1] was determined as 0.3 mg/L (≈ 0.801 µM); in data set [2] it was 1.1 mg/L (≈ 2.94 µM); in data set [3], 2.2 mg/L (≈ 5.88 µM). Also, the CC50 in data set [4] was found to be 2.1 mg/L (≈ 5.61 µM). The IC50 is 10 mg/L (≈ 26.7 µM) in data set [5]; 90 mg/L (≈ 240 µM) in data set [7]; 6 mg/L (≈ 16 µM) in data set [9]; 5 mg/L (≈ 13.4 µM) in [11]; 10 mg/L (≈ 26.7 µM) in data set [13]; 3 mg/L (≈ 8.01 µM) in data set [14]. For the same compound, the IC50 in data set [16] was 3 mg/L (≈ 8.01 µM); in data set [18], 6 mg/L (≈ 16 µM). Besides, the Activity in data set [6] is greater than 1000 µg/mL; in data set [8], greater than 1000 µg/mL; in data set [10] it was 20 µg/mL; in data set [12], 90 µg/mL; in data set [15], 10 µg/mL; in data set [17], 10 µg/mL. Besides, the Activity in [19] and in data set [20] was greater than 1000 µg/mL throughout.

In the case of `CC1=CC(=O)c2c(O)ccc(-c3ccc(O)c4c3C(=O)C(C)=CC4=O)c2C1=O` [MARITINONE], the results for the EC50 in data set [1], in data set [2] and in [3] were 0.3 mg/L (≈ 0.801 µM), 1.4 mg/L (≈ 3.74 µM) and 2.2 mg/L (≈ 5.88 µM), respectively. For the same compound, the CC50 in data set [4] came to 2.2 mg/L (≈ 5.88 µM). In addition, the IC50 was determined as 200 mg/L (≈ 534 µM) in data set [5]; 9 mg/L (≈ 24 µM) in data set [7]; 20 mg/L (≈ 53.4 µM) in data set [9]; 600 mg/L (≈ 1600 µM) in [11]; 40 mg/L (≈ 107 µM) in [13]; 20 mg/L (≈ 53.4 µM) in data set [14]. Also, the IC50 stood at 9 mg/L (≈ 24 µM) in data set [16] and 40 mg/L (≈ 107 µM) in data set [18]. Also, the Activity in data set [6] was greater than 1000 µg/mL; in data set [8], 300 µg/mL; in data set [10], 80 µg/mL; in data set [15], 200 µg/mL; in data set [17], 80 µg/mL; in data set [19], greater than 1000 µg/mL. Moreover, the Activity entry in data set [24] was “Toxic”; in [25], “Toxic”; in data set [26], “Toxic”; in data set [20], 40 µg/mL. The result in data set [21], in [22] and in [23] was inactive.

As to `CC1=CC(=O)c2c(O)cccc2C1=O` [PLUMBAGIN], the EC50 is 0.3 mg/L (≈ 1.59 µM) in data set [1], 0.3 mg/L (≈ 1.59 µM) in data set [2] and 0.4 mg/L (≈ 2.13 µM) in data set [3]. Moreover, the CC50 in data set [4] stood at 0.4 mg/L (≈ 2.13 µM). The IC50 in data set [5] was found to be 80 mg/L (≈ 425 µM); in data set [7], 100 mg/L (≈ 531 µM); in data set [9], 300 mg/L (≈ 1590 µM); in [11], 600 mg/L (≈ 3190 µM); in data set [13], 9 mg/L (≈ 47.8 µM); in data set [14], 20 mg/L (≈ 106 µM). In addition, the IC50 was found to be 10 mg/L (≈ 53.1 µM) in [16] and 20 mg/L (≈ 106 µM) in data set [18]. Further, the Activity in data set [6] is 600 µg/mL; in data set [8], 600 µg/mL; in data set [10], greater than 1000 µg/mL; in data set [12], greater than 1000 µg/mL; in data set [15], 40 µg/mL; in [17] it was 40 µg/mL. Besides, the Activity in data set [19] is 400 µg/mL; in data set [27], “Toxic”; in data set [28], “Toxic”; in data set [29] it was “Toxic”; in data set [20] it was greater than 1000 µg/mL.
